Measured values: ChEMBL document CHEMBL3352378, “Novel carbazole inhibits phospho-STAT3 through induction of protein-tyrosine phosphatase PTPN6” (J Med Chem, 2014)
Calls of active or inactive are those of the source. The calls are words filed in the database; no cut-off is given here.

Target: Signal transducer and activator of transcription 3 (Homo sapiens) (UniProt P40763)
Assay: Inhibition of STAT3C-mediated transcription in human Hs578T cells at 1 uM after 24 hrs by luciferase reporter gene assay
Format: cell-based
Details: Hs-578T
Summary of the method: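 HS578T cells co-transfected with a constitutively active STAT3 (STAT3C) expression vector and the APRE-Luc reporter. Treated at 1 μM for 24 h, with JAK2 inhibitor AZD1480 for comparison. Luciferase measured; mean ± SD of triplicates.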

Sequence of Signal transducer and activator of transcription 3 (Homo sapiens) (P40763 whole entry): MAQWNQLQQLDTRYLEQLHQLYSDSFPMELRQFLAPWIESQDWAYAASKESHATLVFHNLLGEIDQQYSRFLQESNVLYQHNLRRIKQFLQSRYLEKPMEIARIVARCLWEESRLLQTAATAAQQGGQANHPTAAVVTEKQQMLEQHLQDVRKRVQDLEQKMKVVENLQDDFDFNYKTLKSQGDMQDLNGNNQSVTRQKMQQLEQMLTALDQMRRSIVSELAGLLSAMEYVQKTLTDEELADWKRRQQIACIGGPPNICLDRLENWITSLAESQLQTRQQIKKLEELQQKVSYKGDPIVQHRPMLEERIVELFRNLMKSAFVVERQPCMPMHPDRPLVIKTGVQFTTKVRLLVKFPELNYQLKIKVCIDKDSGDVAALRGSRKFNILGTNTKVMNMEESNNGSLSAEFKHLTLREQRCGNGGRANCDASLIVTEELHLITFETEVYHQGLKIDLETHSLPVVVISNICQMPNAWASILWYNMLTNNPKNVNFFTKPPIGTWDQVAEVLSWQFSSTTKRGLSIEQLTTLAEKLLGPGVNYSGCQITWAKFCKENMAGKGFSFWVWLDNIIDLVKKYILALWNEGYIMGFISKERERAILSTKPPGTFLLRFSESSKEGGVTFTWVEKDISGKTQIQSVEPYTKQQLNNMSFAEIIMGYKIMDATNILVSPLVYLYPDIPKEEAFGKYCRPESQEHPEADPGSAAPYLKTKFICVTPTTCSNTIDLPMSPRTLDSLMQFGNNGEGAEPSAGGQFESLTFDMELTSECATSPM

inhibition: Active
SMILES: Cc1cc(Nc2nc(N[C@@H](C)c3ncc(F)cn3)ncc2Cl)[nH]n1
